Bioassay records: PubChem, Sanford-Burnham Center for Chemical Genomics
EBI2 antag = EBI2 receptor antagonists, beta-arrestin recruitment, primary screen, cell-based, luminescence, 7a,25-OHC stimulation, uHTS | G-protein coupled receptor 183 (Homo sapiens), P32249 | 7a,25-OHC stimulated | actives 0.81% (n = 360,000) | inhibition, % at 5 µM | AID 651636, 2012; in the data active = inhibition above about 38%;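 also: enzyme fragment complementation signal reports receptor beta-arrestin coupling in cells; 0% = agonist plus DMSO wells and 100% = wells without agonist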
APJ antag = antagonists of human apelin receptor APJ, primary screen, CHO-K1 cells, beta-arrestin complementation, luminescence; P35414; inhibition, % at 20 µM; actives 0.32% (n = 330,000); AID 2521, 2010;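 active = inhibition above about 40% at 20 µM, limit read from the data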;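 also: cells challenged with 10 nM apelin-13 agonist together with compound; plate controls were apelin-13 plus DMSO wells for no effect and DMSO wells lacking apelin-13 for full effect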
Target sequence (P35414 whole entry, looked up): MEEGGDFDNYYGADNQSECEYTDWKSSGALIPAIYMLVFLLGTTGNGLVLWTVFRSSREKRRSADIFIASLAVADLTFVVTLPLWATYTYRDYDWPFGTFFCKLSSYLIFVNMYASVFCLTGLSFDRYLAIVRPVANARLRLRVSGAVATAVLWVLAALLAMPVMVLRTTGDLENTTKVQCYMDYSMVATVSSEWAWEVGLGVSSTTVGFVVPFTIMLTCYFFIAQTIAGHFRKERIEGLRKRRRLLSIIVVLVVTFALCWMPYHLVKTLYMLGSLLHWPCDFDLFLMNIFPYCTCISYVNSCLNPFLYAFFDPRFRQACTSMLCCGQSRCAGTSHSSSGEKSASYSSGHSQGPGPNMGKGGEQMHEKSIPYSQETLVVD
APJ ag = agonists of human apelin receptor APJ, primary screen, CHO-K1 cells, PathHunter beta-arrestin, luminescence. P35414. 0% DMSO wells, 100% apelin. activation, % at 20 µM. actives 0.11% (n = 330,000);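 active = activation more than six SD over the plate average, tested at 20 µM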;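 also: 0% = DMSO alone and 100% = apelin-13 at 10 nM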
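Material: engineered CHO-K1 APJ arrestin reporter cells; amount: 1000 CHO-K1 reporter cells seeded per well; incubation: compound stimulation 90 min at 25 °C, detection 60 min; signal: luminescent beta-gal fragment complementation, chemiluminescent substrate; read-out basis: APJ agonist activity; controls: DMSO-only wells as negative, 10 nM Apelin-13 as positive control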
CCR6 antag = CCR6 receptor antagonists, primary screen, cell-based, CHO-K1, luminescence, beta-arrestin, uHTS. C-C chemokine receptor type 6 (Homo sapiens), P51684. CHO-K1 CCR6 PathHunter beta-arrestin, CCL20-stimulated. inhibition, % at 20 µM. actives 0.49% (n = 340,000). AID 493098, 2011;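 active = compounds whose inhibition of the agonist-driven luminescence signal at 20 µM reaches about 50%, limit read from the data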;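 also: cells stimulated with CCL20 at 14 nM final; plate controls were DMSO with CCL20 for no effect and DMSO without agonist for full effect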
CXCR6 inh = CXCR6 receptor inhibitors, primary screen, cell-based, beta-arrestin, luminescence, CHO-K1 PathHunter, 1536-well; C-X-C chemokine receptor type 6 (Homo sapiens), O00574; inhibition, % at 20 µM; actives 0.36% (n = 360,000); in the data active = inhibition above about 34%, passing the limit was not always enough;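 also: antagonist mode with CXCL16 agonist at 10 nM final; 0% = 10 nM CXCL16 with DMSO and 100% = unstimulated wells without agonist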
APJ ag confirm = agonists of human apelin receptor APJ, confirmation, cell-based, single concentration, CHO-K1, beta-arrestin, luminescence | actives 10% (n = 310) | shares compounds with APJ ag | CHO-K1 APJ PathHunter beta-arrestin | activation, % at 20 µM | AID 2764, 2010;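 active = activation above 40%, taking the highest of four retests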;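 also: plate controls were DMSO wells for no effect and apelin-13 at 10 nM for full effect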
* marks the source's active call; other numbers are inactive results; / = not tested or not shown. A selection: hits, their analogues and other compounds. The true share with any hit is near 1.5%.

SMILES	EBI2 antag	APJ antag	APJ ag	CCR6 antag	CXCR6 inh	APJ ag confirm
CCOc1ccc2nc(COC(=O)c3cccs3)c(C(C)=O)[n+]([O-])c2c1	14	5	2	13	0	/
N/C(Cc1ccccc1)=N\OC(=O)c1cccc2ccccc12	15	-33	12*	6	-26	37
COc1ccc(/C=N/Nc2ccc(C(=O)O)cc2)c(OC)c1OC	-14	-9	1	2	-8	/
O=C(Cn1ncc2c([nH]c3ccccc32)c1=O)Nc1ccc(CN2CCCCC2)cc1	-9	-13	91*	5	-7	0
CC(=O)Nc1ccc(NC(=O)CN2C(=O)COc3ccc(S(=O)(=O)N4CCOCC4)cc32)cc1	-2	19	-5	7	-1	/
N/C(=N\OC(=O)c1cccc(Br)c1)c1ccccn1	-39	-158	34*	-37	-22	11
CCOc1cc([N+](=O)[O-])cc2c1C(=O)Nc1ccccc1O2	-4	-20	14*	-10	-8	11
CCCSc1nc(O)c(C2OC(=O)c3c2ccc(OC)c3OC)c(=O)n1-c1ccccc1 (stereo unspecified)	6	10	23*	10	6	39
C=CCn1c(SCC(=O)N2CCN(c3ccccc3)CC2)nc2c([nH]c3ccccc32)c1=O	-5	-17	65*	0	2	11
COc1ccc(C(=O)OCC(=O)c2ccc[nH]2)cc1	7	29	-2	9	-2	/
C[C@H](CO)N1C[C@H](C)[C@H](CN(C)Cc2cccc(F)c2)Oc2ncc(Br)cc2C1=O	-2	/	/	/	2	/
O=C(Nc1ccc(-c2nc3ccccc3o2)cc1)c1ccc(N2CCOCC2)c([N+](=O)[O-])c1	-36	9	29*	8	7	24
O=C(OCC(=O)N1CCCC1=O)c1cc2ccccc2o1	-8	-4	16*	-2	-3	14
FC(F)(F)c1cccc(NC(=S)Nc2ccc(Cl)cc2Cl)c1	-4	-7	0	5	-10	/
Cc1ccc2c(c1)c(=O)c1c3n2CCN(C(=O)CCl)C3CC1 (stereo unspecified)	-21	-15	37*	-4	1	22
CN(C)C(CNC(=O)c1sc2ccccc2c1Cl)c1ccco1 (stereo unspecified)	0	/	/	/	3	/
N/C(=N\OC(=O)c1ccoc1)c1ccc(Br)cc1	-5	-163	43*	-35	-13	24
S=C(Nc1ccccc1)Nc1ccc2cn[nH]c2c1	3	-2	2	-8	-8	/
C=CCC(C(=O)OC)(C(=O)OC)c1ccc([N+](=O)[O-])cc1[N+](=O)[O-]	-13	-35	14*	2	1	4
CCOC(=O)C1=C(Cn2cnc3ccccc32)NC(=O)NC1c1cc(C)ccc1C (stereo unspecified)	-42	31	62*	13	9	59*
CCOC(=O)c1oc2nc3c(cc2c1N)CCCC3	9	2	117*	14	1	3
CCOC(=O)c1c(C)oc2c1c(C=NCC1CCCO1)c(O)c1ccccc12 (stereo unspecified)	8	/	/	9	5	/
COc1ccc(-n2c(N)c(C(=O)NCc3ccco3)c3nc4ccccc4nc32)cc1	19	4	-2	16	3	/
COc1cc2c3nnc(-c4ccc(F)cc4)c-3cn(Cc3ccccc3)c2cc1OC	2	18	24*	4	-4	36
O=C(COc1ccc(Cl)cc1)NNC(=O)CSc1nncs1	14	11	-1	6	11	/
SMILES	EBI2 antag	APJ antag	APJ ag	CCR6 antag	CXCR6 inh	APJ ag confirm
COc1cccc(NC(=O)CN(C)C(=O)Cn2cnc3ccccc3c2=O)c1	-4	0	-3	6	2	/
CCN(CC)CCNC(=O)c1cc(-c2cccnc2)nc2ccc(S(=O)(=O)N3CCC(C)CC3)cc12	-4	-21	52*	12	0	13
CCOc1cc2[nH]c(=S)n(CCCN3CCOCC3)c(=O)c2cc1OCC	8	1	17*	-1	-1	24
CCOc1cc2[nH]c(=S)n(CCN3CCC(C)CC3)c(=O)c2cc1OCC	0	-1	27*	14	-2	13
Cc1ccc(C(=O)COC(=O)C(C)N2C(=O)C3C4CCC(C4)C3C2=O)cc1C (stereo unspecified)	-1	-6	-1	12	-1	/
COc1cc2sc3cc(NCC[C@@H]4CCCN4C)ccc3c(=O)c2cc1OC	-7	-1	-1	7	-8	/
Fc1ccc2[nH]c3c(N4CCN(c5ccccc5)CC4)ncnc3c2c1	-6	-10	14*	-3	1	26
CCNC(=S)Nc1ccc2c(c1)c(=O)n(C)n2-c1ccc(C(C)(C)C)cc1	4	/	/	/	-1	/
CCCCNc1c(-c2ccc(OC)c(SC(C)CC)c2)nc2ccc(C)cn12 (stereo unspecified)	-71	-28	26*	25	12	9
Cc1nc(N2CCCCC2)c2c(C)c(C(=O)Nc3ccccc3C(F)(F)F)sc2n1	6	6	-3	-5	-14	/
CCCCc1cc(O)c(CCCC)c(O)c1	2	-25	13*	12	-17	21
Cc1cccc(C(=O)OCc2cc(=O)oc3c(C)c(C)ccc23)c1O	8	11	24*	-6	9	8
COc1ccc(CCNC(=O)COC(=O)c2cncc(Br)c2)cc1OC	1	-6	-1	2	-1	/
COc1ccc(/C(N)=N/OC(=O)c2ccc(OC)c([N+](=O)[O-])c2)cc1OC	-1	-72	18*	-10	-4	34
COC(=O)c1sc(-c2ccccc2)cc1NC(=O)C1CC1	9	0	-3	6	1	/
CS(=O)(=O)c1ccc2nc(NC(=O)Nc3cccc(Cl)c3)sc2c1	-6	-20	28*	7	6	16
COc1ccc(CNc2oc(COc3ccccc3Cl)nc2C#N)cc1	35	4	-3	5	6	/
CCOC(=O)C1CCCN(C(=O)c2cccc(S(=O)(=O)N(C)c3ccc(C)cc3)c2)C1 (stereo unspecified)	-2	-50	-4	11	10	/
N#CCNC(=O)C1CC(=O)N(CCc2ccc(F)cc2)C1 (stereo unspecified)	-2	14	-2	8	2	/
CCCCNc1c(-c2ccc(OC)c(SC3CCCCC3)c2)nc2ccc(C)cn12	-22	4	18*	25	23	30
Cc1ccc(OCc2nc3c4c(ncn3n2)-c2ccccc2CC42CCCC2)cc1	25	18	-3	14	6	/
